Neddylation inh = cullin neddylation inhibition. TR-FRET cullin neddylation, biochemical. inhibition, % at 25 µM. 0.58% of 360,000 active; in the data active = inhibition above about 36%
procasp7 counter = counter-screen: procaspase-7 (human) activation; P55210; recombinant procaspase-7, Ac-DEVD-pNA absorbance 405 nm; D23A/D198A/D206A triple mutant, cannot self-cleave; scale: DMSO 0, 5 µM enzyme 100; activation, % at 8.5 µM; 0.093% of 330,000 active;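 active = percent activation above the screen-wide mean plus 3 SD, cut at about 25% in these data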
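Material: Procaspase-7 triple mutant (PC-7 D3A) | Quantity: 2 µM procaspase-7 mutant as dispensed | Reagent: DEVD-pNA substrate | Times: 1 h preincubation, 2 h reaction | Technique: 405 nm absorbance of p-nitroaniline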
Calb FLC = affects C. albicans growth with fluconazole; C. albicans CaCi-2 + fluconazole, Alamar Blue growth, 48 h; growth inhibition, % (no concentration beside the values); 0.57% of 300,000 active; AID 1979;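 active = growth inhibition above about 58% in most replicates, limit read from the data, passing the limit was not always enough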;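 note: all wells also contain fluconazole at 8 µg/ml as a sub-toxic cotreatment; 0% = median of DMSO wells and 100% = median of geldanamycin control wells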
procasp3 activ = procaspase-3 (human) activation | P42574 | recombinant procaspase-3 D3A, Ac-DEVD-pNA absorbance 405 nm | activation, % at 8.5 µM | 0.11% of 330,000 active | AID 463141;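 active = activation above the mean of all tested compounds plus 3 SD, cut at about 21% in these data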;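 note: 0% = DMSO alone and 100% = DMSO wells spiked with extra 5 µM PC-3 D3A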
Target sequence (P42574 whole entry D9A/D28A/D175A): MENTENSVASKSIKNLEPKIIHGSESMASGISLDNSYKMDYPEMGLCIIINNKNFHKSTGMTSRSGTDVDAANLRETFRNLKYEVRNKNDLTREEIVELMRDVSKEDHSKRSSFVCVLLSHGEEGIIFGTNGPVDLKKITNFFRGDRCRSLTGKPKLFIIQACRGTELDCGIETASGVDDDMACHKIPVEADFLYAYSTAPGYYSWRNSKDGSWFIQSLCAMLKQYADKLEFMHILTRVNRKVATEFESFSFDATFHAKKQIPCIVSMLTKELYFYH
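Test system: Procaspase-3 D3A mutant; medium: Zinc-free HEPES/NaCl buffer with 0.01% Triton X-100 at pH 7.4; reagent: DEVD-pNA substrate; doses: one concentration, 8.5 µM nominal, 0.8% DMSO; times: 1 h preincubation plus 2 h reaction at 25 °C; signal: Epi-absorbance at 405 nm of released p-nitroaniline, 0 and 120 min; replicates: singlicate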
GAA850 FXN act = frataxin GAA850 promoter activation. HEK293 lucGAA850 FXN promoter luciferase reporter, 24 h; percent of 10 µM SAHA response. activation, % at 6 µM. 0.56% of 360,000 active. AID 540364;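 active = activation above the average of all compounds screened plus 3 SD, cutoff fixed separately per campaign, cut at about 7.5% in these data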;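 note: 0% = DMSO wells and 100% = 10 µM SAHA wells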
HIF act = HIF pathway transcriptional activation. U2OS HRE-luciferase reporter, luminescence; normalized: DMSO 0%, desferrioxamine 100%. activation, % at 7.5 µM (by protocol). 0.32% of 300,000 active;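 active = mean activation of at least 10% of the iron chelator positive control signal, with at least half of replicates also reaching 10%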
PC3 dual counter = activates human procaspase-3, dual activator counter-screen. recombinant PC-3 D3A, Ac-DEVD-pNA absorbance 405 nm; aspartates 9, 28, 175 changed to alanine; 100% = enzyme control. shares compounds with procasp7 counter. AID 493114. activation, % at 8.5 µM. 290 tested, under 10 active;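 active = mean percent activation across triplicates above a set limit taken from the earlier primary procaspase-3 screen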;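 note: 0% = DMSO wells and 100% = DMSO wells with 5 µM added PC-3 D3A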
Procasp7 act = activates human procaspase-7, confirming dual procaspase activators. shares compounds with procasp7 counter. recombinant procaspase-7, Ac-DEVD-pNA absorbance 405 nm; D23A/D198A/D206A mutant that cannot self-cleave. activation, % at 8.5 µM. 290 tested, under 10 active. AID 493115;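 active = mean activation above a set limit carried over from the earlier primary screen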;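 note: 0% = DMSO only and 100% = DMSO with added 5 µM PC-7 enzyme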
The depositor's hits bear a star; ? = inconclusive; / = not tested or not shown. Only some compounds are listed: those with a hit (about 1.9% of all), similar ones and a draw of the others.

SMILES | Neddylation inh | procasp7 counter | Calb FLC | procasp3 activ | GAA850 FXN act | HIF act | PC3 dual counter | Procasp7 act
Cc1ccc(C)c(OCc2nc(-c3cccnc3)no2)c1 | 7.7 | -11.6 | 28.1 | 5.2 | 0.7 | 1.5 | / | /
COc1ccc(-c2c(C#N)c(N)nc3c2CCc2ccccc2-3)cc1OC | / | 65.2* | ? | 34.2* | / | 0.3 | -29.1 | -35.4
COc1ccccc1NC(=O)c1cnc(Nc2ccccc2OC)c2ccccc12 | / | 31.1* | 1.9 | 16.7 | 0.6 | -0.6 | -29.9 | -34.7
NC(=O)c1nsc(C(=O)N(c2ccccc2F)C(C(=O)NCc2ccccc2)c2ccc(O)cc2)c1N (stereo not drawn) | -49.0 | 34.0* | 1.3 | 17.9 | -9.3 | -0.8 | -28.4 | -36.2
COc1ccccc1N1CCN(S(=O)(=O)CCNC(=O)CC2CCCC2)CC1 | -2.8 | / | / | / | -1.2 | / | / | /
Cc1cccc(C2=NN(c3ccc(Br)cc3)[C@@H](C(=O)N3CCOC3=O)[C@@H]2c2ccc(F)cc2)c1 | / | 25.9* | 12.2 | 35.4* | -1.5 | -0.5 | -29.4 | -35.1
Cc1ccc(S(=O)(=O)NC(=O)C2(C)CCN2C(=O)CC2CCCC2)nc1 (stereo not drawn) | 11.5 | / | / | / | 1.1 | / | / | /
COc1cc(C(C)=O)ccc1OCC(=O)NCc1ccccc1CN1CCCC1 | 4.3 | / | / | / | -0.9 | / | / | /
CCC(CC)C(=O)N(C)c1c(C)nc2c(OCc3ccc(OC(F)F)cc3)cccn12 | -3.7 | / | / | / | -1.8 | / | / | /
CCOc1ccc(NC(=O)CN(C)C(=O)C(C)N2C(=O)c3ccccc3C2=O)cc1OCC (stereo not drawn) | -18.4 | 4.0 | / | 3.7 | 0.4 | / | / | /
O=C(Nc1cc([N+](=O)[O-])ccc1O)c1cccc([N+](=O)[O-])c1 | -34.0 | 1.8 | 40.3 | -5.6 | 1.3 | -0.2 | / | /
CCOC(=O)c1sc2c(c1C)C(c1cccs1)C1=C(CCCC1=O)N2 (stereo not drawn) | / | 40.0* | 0.9 | 22.7* | 0.3 | -0.3 | -29.0 | -35.3
CCN(CC)Cc1c(O)c(Cl)cc2c(C)cc(=O)oc12 | / | / | 2.2 | / | 2.3 | -0.2 | / | /
CCOc1ccc(-c2noc([C@@H]3O[C@H](CO)[C@@H](O)[C@H]3O)n2)cc1 | -2.1 | / | / | / | 1.9 | / | / | /
CCCn1c(=N)c(S(=O)(=O)c2ccccc2)cc2c(=O)n3ccccc3nc21 | / | 42.4* | 2.3 | -26.3 | 3.3 | 0.3 | -30.0 | -33.2
COc1ccc(N(C(=O)c2snc(C(N)=O)c2N)C(C(=O)NCc2ccc(F)cc2)c2ccc(C)o2)c(OC)c1 (stereo not drawn) | 32.9 | 25.9* | -7.2 | 4.9 | 0.3 | 0.1 | 2.1 | 2.2
O=c1[nH]c(N/N=C/c2ccccc2)nc2ccccc12 | / | 37.7* | 22.7 | 31.6* | 6.3 | 1.7 | -27.5 | -28.0
O=C(Nc1nccs1)c1cc2c(s1)-c1ccccc1OC2 | / | 28.2* | -2.7 | 29.6* | 2.6 | 3.6 | -29.0 | -35.3
COc1cc2c(cc1OC)C(C)N(C(=O)c1cc3c(s1)-c1ccccc1OC3)CC2 (stereo not drawn) | / | 37.4* | 8.4 | 25.5* | 1.2 | -0.3 | 12.7 | 10.9
Cc1cc(N/N=C/c2ccc(N(C)C)cc2)nc(NCc2ccccc2)n1 | / | 32.4* | 14.6 | 57.1* | -1.5 | 0.2 | -28.4 | -27.5
Cc1cc(N/N=C/c2ccccc2)nc(N)n1 | -3.0 | -5.3 | 3.2 | 4.9 | 5.0 | 1.7 | / | /
CCS(=O)(=O)c1ccc(OC)c(N=Nc2ccc(O)c3ncccc23)c1 | -24.9 | 12.4 | -11.6 | -0.1 | 0.7 | 0.0 | / | /
